Data taken from ChEMBL document CHEMBL1129956, “4-substituted-3-phenylquinolin-2(1H)-ones: acidic and nonacidic glycine site N-methyl-D-aspartate antagonists with in vivo activity” (J Med Chem, 1997).
Activity calls are given as the source filed them. No cut-off for these calls is given here.

Assays:
[1] = test system: Mus musculus; assay: compound was evaluated in vivo for their ability to protect against audiogenic seizure in DBA/2 mice when administered 100 mg/kg ip 30 min prior to noise stimulation out of 8 mice tested; format: functional; conditions: route intraperitoneal
Outline: (§1)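 DBA/2 mice given compound intraperitoneally 30 min before noise stimulation, with protection from audiogenic seizure scored. Results are reported as an ED50 (mg/kg) or as number of mice protected per number tested at a single dose.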

[2] = target: Glutamate receptor ionotropic, NMDA 1 (Rattus norvegicus, UniProt P35439); assay: In vitro ability to displace [3H]L-689,560 binding to glycine site on the N-methyl-D-aspartate (NMDA) glutamate receptor 1 from rat cortical membranes
Outline: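 Glycine-site antagonist [3H]L-689,560 displaced from rat cortex/hippocampus membranes. IC50 (concentration inhibiting 50% of specific binding) taken from 5-point inhibition curves as the geometric mean of at least three experiments. A compound giving under 50% inhibition at 100 μM in two experiments is reported as >100 μM.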

[3] = target: Glutamate NMDA receptor (Rattus norvegicus) (UniProt P35439+Q00959+Q00960+Q00961+Q62645+Q8VHN2+Q9R1M7); assay: (§2) Evaluated to antagonize NMDA responses in a rat cortical slice preparations; format: functional
Outline: (§3)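 Rat cortical slice preparation; antagonist-induced rightward shift of the NMDA concentration–response curve used to calculate apparent Kb; values are the means of three determinations.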

[4] = test system: Mus musculus; assay: Evaluated in vivo for their ability to protect against audiogenic seizure in DBA/2 mice when administered 20 mg/kg ip 30 min prior to noise stimulation out of 8 mice tested; conditions: route intraperitoneal
[5] = test system: Mus musculus; assay: compound was evaluated in vivo for their ability to protect against audiogenic seizure in DBA/2 mice when administered 20 mg/kg ip 30 min prior to noise stimulation out of 8 mice tested; format: functional; conditions: route intraperitoneal; outline: as §1
[6] = test system: Mus musculus; assay: compound was evaluated in vivo for their ability to protect against audiogenic seizure in DBA/2 mice when administered 50 mg/kg ip 30 min prior to noise stimulation out of 8 mice tested; format: functional; conditions: route intraperitoneal; outline: as §1
[7] = test system: Mus musculus; assay: Compound was evaluated in vivo for their ability to protect against audiogenic seizure in DBA/2 mice when dosed ip 30 min prior to noise stimulation and it is evaluated as ED50 value; format: functional; outline: as §1
[8] = target: Glutamate receptor ionotropic, NMDA 1 (Rattus norvegicus) (UniProt P35439); assay: as §2; format: functional; outline: as §3
[9] = target: Glutamate receptor ionotropic, NMDA 1 (Rattus norvegicus) (UniProt P35439); assay: In vitro ability to displace [3H]L-689,560 binding to glycine site on the N-methyl-D-aspartate glutamate receptor 1 from rat cortical membranes at […]
[10] = test system: Mus musculus; assay: compound was evaluated in vivo for their ability to protect against audiogenic seizure in DBA/2 mice when administered 10 mg/kg ip 30 min prior to noise stimulation out of 8 mice tested; format: functional; conditions: route intraperitoneal; outline: as §1
[11] = test system: Mus musculus; assay: compound was evaluated in vivo for their ability to protect against audiogenic seizure in DBA/2 mice when administered 20 mg/kg ip 30 min prior to noise stimulation (expressed as no of mice protected/tested); 1/8; format: functional, organism-based; design: dose 20 mg/kg; outline: as §1
[12] = test system: Mus musculus; assay: Compound was evaluated in vivo for their ability to protect against audiogenic seizure in DBA/2 mice when administered 20 mg/kg ip 30 min prior to noise stimulation out of 8 mice tested; format: functional; conditions: route intraperitoneal; outline: as §1
[13] = test system: Mus musculus; assay: Compound was evaluated in vivo for their ability to protect against audiogenic seizure in DBA/2 mice when administered 20 mg/kg ip 30 min prior to noise stimulation out of 8 mice tested; conditions: route intraperitoneal
[14] = test system: Mus musculus; assay: compound was evaluated in vivo for their ability to protect against audiogenic seizure in DBA/2 mice when dosed ip 30 min prior to noise stimulation and it is evaluated as ED50 value; format: functional; outline: as §1
[15] = test system: Mus musculus; assay: Evaluated in vivo for their ability to protect against audiogenic seizure in DBA/2 mice when administered 100 mg/kg ip 30 min prior to noise stimulation out of 8 mice tested; conditions: route intraperitoneal
[16] = test system: Mus musculus; assay: Compound was evaluated in vivo for their ability to protect against audiogenic seizure in DBA/2 mice when dosed ip 30 min prior to noise stimulation; format: functional; outline: as §1
[17] = test system: Mus musculus; assay: In vivo ability to protect against audiogenic seizure in DBA/2 mice when administered 20 mg/kg ip 30 min prior to noise stimulation out of 8 mice tested; format: functional, organism-based; design: dose 20 mg/kg; outline: as §1
[18] = target: Glutamate receptor ionotropic, NMDA 1 (Rattus norvegicus) (UniProt P35439); assay: In vitro ability to displace [3H]L-689,560 binding to glycine site on the N-methyl-D-aspartate glutamate receptor 1 from rat cortical membranes at 10 uM

Row | SMILES | IC50 [2] [nM] | Kb [3] [nM] | also measured
1 | COC(=O)COc1c(-c2ccccc2)c(O)nc2cc(Cl)ccc12 | 3200 | 960 | No. of mice protected [1]: 1
2 | O=C(O)c1c(-c2ccccc2)c(=O)[nH]c2cc(Cl)ccc12 | 900 | – | –
3 | O=C(O)COc1c(-c2cccc(Oc3ccccc3)c2)c(=O)[nH]c2cc(Cl)ccc12 | 24 | – | –
4 | Nc1c(-c2ccccc2)c(=O)[nH]c2cc(Cl)ccc12 | 6700 | – | –
5 | CS(=O)(=O)Nc1c(-c2ccccc2)c(O)nc2cc(Cl)ccc12 | 270 | 2200 | No. of mice protected [4]: 0
6 | O=C(O)CCc1c(-c2ccccc2)c(O)nc2cc(Cl)ccc12 | – | 2200 | No. of mice protected [5]: 1
7 | CN(C)CCCNc1c(-c2ccccc2)c(O)nc2cc(Cl)ccc12 | 4200 | – | No. of mice protected [1]: 6; No. of mice protected [6]: 1
8 | Nc1c(-c2ccccc2)c(O)nc2cc(Cl)ccc12 | – | 10500 | –
9 | C/C(COc1c(-c2ccccc2)c(O)nc2cc(Cl)ccc12)=N\O | 780 | – | ED50 [7]: 9.4 mg/kg; Kb [8]: 2800 nM
10 | COC(=O)c1c(-c2ccccc2)c(O)nc2cc(Cl)ccc12 | – | – | inhibition [9]: 69%
11 | N#CCOc1c(-c2cccc(Oc3ccccc3)c2)c(O)nc2cc(Cl)ccc12 | 1200 | – | No. of mice protected [10]: 1; No. of mice protected [4]: 8
12 | COC(=O)C(=O)Nc1c(-c2ccccc2)c(O)nc2cc(Cl)ccc12 | 2700 | – | ED50 [11]: inactive
13 | CC(=O)COc1c(-c2ccccc2)c(O)nc2cc(Cl)ccc12 | 1700 | – | No. of mice protected [12]: 5; Kb [8]: 11400 nM
14 | O=C(O)C(=O)Nc1c(-c2ccccc2)c(O)nc2cc(Cl)ccc12 | – | 4500 | No. of mice protected [4]: 0
15 | Oc1nc2cc(Cl)ccc2c(OCc2ccccc2)c1-c1ccccc1 | ~10000 | – | –
16 | CO/N=C(\C)COc1c(-c2ccccc2)c(O)nc2cc(Cl)ccc12 | ~50000 | – | No. of mice protected [13]: 0
17 | CNc1c(-c2ccccc2)c(=O)[nH]c2cc(Cl)ccc12 | > 100000 | – | –
18 | CN(C)C(=O)COc1c(-c2ccccc2)c(O)nc2cc(Cl)ccc12 | 11600 | – | –
19 | O=c1[nH]c2cc(Cl)ccc2c(O)c1-c1cccc(Oc2ccccc2)c1 | – | – | ED50 [14]: 0.9 mg/kg
20 | Oc1nc2cc(Cl)ccc2c(NCc2ccccc2)c1-c1ccccc1 | 2000 | > 3000 | No. of mice protected [4]: 1

Row | SMILES | IC50 [2] [nM] | Kb [3] [nM] | also measured
21 | O=c1[nH]c2cc(Cl)ccc2c(O)c1-c1ccccc1 | – | 880 | ED50 [14]: 4.5 mg/kg
22 | O=c1[nH]c2cc(Cl)ccc2c(NS(=O)(=O)c2ccccc2)c1-c1ccccc1 | 1190 | – | –
23 | O=C(NCc1ccccc1)c1c(-c2ccccc2)c(=O)[nH]c2cc(Cl)ccc12 | > 100000 | – | –
24 | O=C(O)c1c(-c2ccccc2)c(O)nc2cc(Cl)ccc12 | – | – | No. of mice protected [12]: 1; Kb [8]: 1300 nM
25 | O=C(O)CC(=O)Nc1c(-c2ccccc2)c(=O)[nH]c2cc(Cl)ccc12 | 1100 | – | –
26 | Cc1noc(CCc2c(-c3ccccc3)c(O)nc3cc(Cl)ccc23)n1 | 3500 | – | No. of mice protected [4]: 4
27 | O=C(Cc1ccccc1)Nc1c(-c2ccccc2)c(O)nc2cc(Cl)ccc12 | > 100000 | – | –
28 | O=C(O)COc1c(-c2ccccc2)c(O)nc2cc(Cl)ccc12 | 110 | 1250 | No. of mice protected [4]: 3
29 | Oc1nc2cc(Cl)ccc2c(CCc2nnn[nH]2)c1-c1ccccc1 | – | 1600 | No. of mice protected [15]: 0
30 | N#CCCc1c(-c2ccccc2)c(O)nc2cc(Cl)ccc12 | – | > 10000 | No. of mice protected [4]: 0
31 | CN(C)CCOc1c(-c2ccccc2)c(O)nc2cc(Cl)ccc12 | 11000 | – | –
32 | CN(C)CCNc1c(-c2ccccc2)c(O)nc2cc(Cl)ccc12 | – | 12000 | No. of mice protected [1]: 8; No. of mice protected [4]: 0
33 | O=C(O)C(=O)Nc1c(-c2ccccc2)c(=O)[nH]c2cc(Cl)ccc12 | 580 | – | –
34 | O=c1[nH]c2cc(Cl)ccc2c(CCc2nn[nH]n2)c1-c1ccccc1 | 240 | – | –
35 | CN(C)CCNC(=O)C(=O)Nc1c(-c2ccccc2)c(O)nc2cc(Cl)ccc12 | 25000 | – | No. of mice protected [4]: 2
36 | O=S(=O)(Nc1c(-c2ccccc2)c(O)nc2cc(Cl)ccc12)c1ccccc1 | – | 2900 | No. of mice protected [4]: 1
37 | COC(=O)Cc1c(-c2ccccc2)c(O)nc2cc(Cl)ccc12 | – | 4000 | No. of mice protected [4]: 1
38 | O=C(O)CC(=O)Nc1c(-c2ccccc2)c(O)nc2cc(Cl)ccc12 | – | 11600 | No. of mice protected [4]: 2
39 | CCc1c(-c2ccccc2)c(O)nc2cc(Cl)ccc12 | > 100000 | – | –
40 | N#CCOc1c(-c2ccccc2)c(O)nc2cc(Cl)ccc12 | 320 | – | ED50 [16]: 16.3 mg/kg; Kb [8]: 4700 nM

Row | SMILES | IC50 [2] [nM] | Kb [3] [nM] | also measured
41 | O=C(O)COc1c(-c2cccc(Oc3ccccc3)c2)c(O)nc2cc(Cl)ccc12 | – | 560 | No. of mice protected [4]: 0
42 | O=c1[nH]c2cc(Cl)ccc2cc1-c1ccccc1 | > 100000 | – | –
43 | COC(=O)Cc1c(-c2ccccc2)c(=O)[nH]c2cc(Cl)ccc12 | 1100 | – | –
44 | CC(=O)Nc1c(-c2ccccc2)c(O)nc2cc(Cl)ccc12 | 14700 | – | No. of mice protected [17]: inactive
45 | Oc1nc2cc(Cl)ccc2c(OCc2ccccn2)c1-c1ccccc1 | 2800 | – | No. of mice protected [12]: 1
46 | NC(=O)COc1c(-c2ccccc2)c(=O)[nH]c2cc(Cl)ccc12 | 420 | – | –
47 | O=C(O)CCc1c(-c2ccccc2)c(=O)[nH]c2cc(Cl)ccc12 | 170 | – | –
48 | CN(C)CCNC(=O)Cc1c(-c2ccccc2)c(O)nc2cc(Cl)ccc12 | – | – | inhibition [18]: 29%; No. of mice protected [4]: 0
49 | CN(C)CCNc1c(-c2ccccc2)c(=O)[nH]c2cc(Cl)ccc12 | 3200 | – | –
50 | NC(=O)COc1c(-c2ccccc2)c(O)nc2cc(Cl)ccc12 | – | – | No. of mice protected [12]: 0; Kb [8]: 3100 nM
51 | COC(=O)CCc1c(-c2ccccc2)c(O)nc2cc(Cl)ccc12 | 500 | 4600 | No. of mice protected [5]: 0
52 | N#CCCc1c(-c2ccccc2)c(=O)[nH]c2cc(Cl)ccc12 | 750 | – | –
53 | Nc1c(-c2cccc(Oc3ccccc3)c2)c(O)nc2cc(Cl)ccc12 | 420 | 3400 | No. of mice protected [4]: 2
54 | CN(C)c1c(-c2ccccc2)c(=O)[nH]c2cc(Cl)ccc12 | > 100000 | – | –
55 | O=C(O)Cc1c(-c2ccccc2)c(O)nc2cc(Cl)ccc12 | – | 1400 | No. of mice protected at 20 mg/kg [5]: 0 mg/kg
56 | NC(=O)CCc1c(-c2ccccc2)c(=O)[nH]c2cc(Cl)ccc12 | 190 | – | –
57 | NC(=O)CCc1c(-c2ccccc2)c(O)nc2cc(Cl)ccc12 | – | 2900 | No. of mice protected [4]: 1
58 | O=C(O)Cc1c(-c2ccccc2)c(=O)[nH]c2cc(Cl)ccc12 | 160 | – | –
59 | COc1c(-c2ccccc2)c(=O)[nH]c2cc(Cl)ccc12 | > 100000 | – | –
